Data taken from ChEMBL document CHEMBL2390835, “Synthesis and antimalarial testing of neocryptolepine analogues: addition of ester function in SAR study of 2,11-disubstituted indolo[2,3-b]quinolines” (Eur J Med Chem, 2013).

Columns and labels:
[1] = Selectivity index, ratio of IC50 for rat L6 cells to IC50 for chloroquine-sensitive erythrocytic stage of Plasmodium falciparum NF54; format: toxicity, cell-based; details: read-out: Ratio IC50
Summary of the method: (§1)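 IC50 in rat L6 skeletal myoblasts divided by the antiplasmodial IC50 for the named strain. L6 cells were seeded at 4000 per well in RPMI 1640 with L-glutamine and 10% FBS and exposed to eleven 3-fold dilutions from 100 to 0.002 µg/mL for 70 h. Alamar Blue was then added for 2 h and fluorescence read at ex 536 / em 588 nm. IC50 by linear regression of the sigmoidal curves.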

Plasmodium falciparum [2] = experiment: Resistance index, ratio of IC50 for chloroquine-resistant erythrocytic stage of Plasmodium falciparum K1 to IC50 for chloroquine-sensitive erythrocytic stage of Plasmodium falciparum NF54; format: functional
[3] = Selectivity index, ratio of IC50 for rat L6 cells to IC50 for chloroquine-resistant erythrocytic stage of Plasmodium falciparum K1; format: toxicity, cell-based; details: read-out: Ratio IC50; summary of the method: as §1
L6 = experiment: Cytotoxicity against rat L6 cells assessed as growth inhibition after 70 hrs by Alamar blue staining-based inverted microscopic analysis; format: cell-based; details: L6, 70 h
Summary of the method: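 L6 rat skeletal myoblasts, 4000 cells/well in RPMI 1640 with 1% L-glutamine (200 mM) and 10% FBS. Eleven 3-fold dilutions spanning 100 to 0.002 µg/mL. After 70 h, Alamar Blue added for 2 h more. Fluorescence read at ex 536/em 588 nm. IC50 from sigmoidal dose–inhibition curves by linear regression.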

Plasmodium falciparum [4] = experiment: Antimalarial activity against chloroquine-sensitive erythrocytic stage of Plasmodium falciparum NF54 infected in human red blood cells assessed as growth inhibition after 72 hrs by [3H]-hypoxanthine incorporation assay
Plasmodium falciparum [5] = experiment: Antimalarial activity against chloroquine-resistant erythrocytic stage of Plasmodium falciparum K1 infected in human red blood cells assessed as growth inhibition after 48 hrs by [3H]-hypoxanthine incorporation assay; format: functional, organism-based
Summary of the method: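 Erythrocytic P. falciparum in RPMI 1640 without hypoxanthine, with HEPES, NaHCO3, neomycin, Albumax, and human A+ red cells at 2.5% haematocrit and 0.3% parasitaemia. Compounds from a 10 mg/mL DMSO stock, eleven 3-fold dilutions from 100 to 0.002 µg/mL. Incubated 48 h at 37 °C (4% CO2, 3% O2), then 3H-hypoxanthine added for 24 h more. Cells harvested and counted by scintillation. IC50 by linear regression of the sigmoidal curves, mean of two independent assays.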

[6] = Inhibition of beta-haematin formation after 5 to 6 hrs by UV-vis spectamax plate reader analysis; format: functional
Summary of the method: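 Detergent-mediated assay: compounds from DMSO stocks (20, 2, 0.4 mM) in duplicate, 0–1000 µM final. Added water and NP-40, then haematin at 100 µM final in 0.5 M acetate buffer pH 4.8. Incubated at 37 °C for 5–6 h. Pyridine added to 5% v/v final in HEPES pH 7.4 with acetone. Haem–pyridine absorbance read (405 nm). IC50 from sigmoidal fits.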

[7] = Solubility of the compound in water; format: physicochemical; details: buffer
Plasmodium berghei [8] = experiment: Antimalarial activity against Plasmodium berghei infected in Swiss mouse assessed as reduction in parasitaemia at 20 mg/kg, ip administered for 4 days measured on day 7 by FACS analysis relative to control; format: functional; set-up: scale not given: the % may be the effect or the level left; details: route intraperitoneal
Summary of the method: (§2)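 Intraperitoneal dosing at 20 mg/kg daily for four consecutive days. Parasitaemia read on day 4 and day 7. Activity is the difference between mean percent parasitaemia of the control group (n = 5 mice) and the treated group, expressed as a percent of control.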

Plasmodium berghei [9] = experiment: Antimalarial activity against Plasmodium berghei infected in Swiss mouse assessed as reduction in parasitaemia at 20 mg/kg, ip administered for 4 days measured on day 4 post last dose by FACS analysis relative to control; format: functional; set-up: scale not given: the % may be the effect or the level left; details: route intraperitoneal; summary of the method: as §2
MRC5 = experiment: Cytotoxicity against human MRC5 cells assessed as growth inhibition; format: cell-based

## Cn1c2nc3ccccc3c-2c(NCCCN)c2ccccc21
[1]
  selectivity ratio: 3.5

## COC(=O)c1ccc2c(c1)c(NCCCNC(=O)Nc1ccccc1)c1c3cc(Br)ccc3nc-1n2C
Plasmodium falciparum [2]
  Ratio IC50: 2.75
[3]
  selectivity ratio: 56.9
L6
  IC50: 1120 nM
Plasmodium falciparum [4]
  IC50: 7.15 nM
Plasmodium falciparum [5]
  IC50: 19.7 nM
[6]
  IC50: 10100 nM
[1]
  selectivity ratio: 157

## Cn1c2nc3ccc(Br)cc3c-2c(NCCCNC(=O)Nc2ccccc2)c2cc(Cl)ccc21
Plasmodium falciparum [2]
  Ratio IC50: 3
[3]
  selectivity ratio: 24.3
L6
  IC50: 408 nM
Plasmodium falciparum [4]
  IC50: 5.59 nM
Plasmodium falciparum [5]
  IC50: 16.8 nM
[6]
  IC50: 17800 nM
[1]
  selectivity ratio: 73

## COC(=O)c1ccc2nc3n(C)c4ccc(Br)cc4c(NCCCN)c-3c2c1
L6
  IC50: 819 nM
Plasmodium falciparum [4]
  IC50: 2.27 nM
[6]
  IC50: 11500 nM
[1]
  selectivity ratio: 361

## COC(=O)c1ccc2c(c1)c(NCCCN)c1c3cc(Br)ccc3nc-1n2C
Plasmodium falciparum [2]
  Ratio IC50: 3.5
[3]
  selectivity ratio: 66
L6
  IC50: 1050 nM
Plasmodium falciparum [4]
  IC50: 4.54 nM
Plasmodium falciparum [5]
  IC50: 15.9 nM
[6]
  IC50: 10200 nM
[1]
  selectivity ratio: 232

## Cn1c2nc3ccc(Br)cc3c-2c(NCCCN)c2cc(Cl)ccc21
Plasmodium falciparum [2]
  Ratio IC50: 8.89
[3]
  selectivity ratio: 20.9
L6
  IC50: 401 nM
Plasmodium falciparum [4]
  IC50: 2.16 nM
Plasmodium falciparum [5]
  IC50: 19.2 nM
[6]
  IC50: 30100 nM
[1]
  selectivity ratio: 186

## Cn1c2nc3ccc(C(=O)O)cc3c-2c(NCCCN)c2ccccc21
[7]
  solubility: soluble
L6
  IC50: 113000 nM
Plasmodium falciparum [4]
  IC50: 1690 nM
[1]
  selectivity ratio: 66.8

## CN(C)CCNc1c2c3cc(C(=O)O)ccc3nc-2n(C)c2ccccc12
[7]
  solubility: soluble
L6
  IC50: 20000 nM
Plasmodium falciparum [4]
  IC50: 2550 nM
[1]
  selectivity ratio: 7.84

## CN(C)CCCNc1c2c3cc(C(=O)O)ccc3nc-2n(C)c2ccccc12
[7]
  solubility: soluble
L6
  IC50: 66200 nM
Plasmodium falciparum [4]
  IC50: 2160 nM
[1]
  selectivity ratio: 30.6

## COC(=O)c1ccc2c(c1)c(NCCCNC(=O)Nc1ccccc1)c1c3ccccc3nc-1n2C
Plasmodium falciparum [2]
  Ratio IC50: 13.5
[3]
  selectivity ratio: 13.4
L6
  IC50: 754 nM
Plasmodium falciparum [4]
  IC50: 4.16 nM
Plasmodium falciparum [5]
  IC50: 56.1 nM
[6]
  IC50: 23000 nM
[1]
  selectivity ratio: 181

## COC(=O)c1ccc2c(c1)c(NCCCNC(=S)Nc1ccccc1)c1c3ccccc3nc-1n2C
Plasmodium falciparum [2]
  Ratio IC50: 8.89
[3]
  selectivity ratio: 36.1
L6
  IC50: 581 nM
Plasmodium falciparum [4]
  IC50: 1.81 nM
Plasmodium falciparum [5]
  IC50: 16.1 nM
[6]
  IC50: 15700 nM
[1]
  selectivity ratio: 321

## COC(=O)c1ccc2nc3n(C)c4ccccc4c(NCCCNC(=O)Nc4ccccc4)c-3c2c1
Plasmodium falciparum [2]
  Ratio IC50: 4.71
[3]
  selectivity ratio: 37.7
L6
  IC50: 2580 nM
Plasmodium falciparum [4]
  IC50: 14.5 nM
Plasmodium falciparum [5]
  IC50: 68.4 nM
[6]
  IC50: 12800 nM
[1]
  selectivity ratio: 178

## COC(=O)c1ccc2nc3n(C)c4ccccc4c(NCCCNC(=S)Nc4ccccc4)c-3c2c1
Plasmodium falciparum [2]
  Ratio IC50: 10.7
[3]
  selectivity ratio: 43.8
L6
  IC50: 2820 nM
Plasmodium falciparum [4]
  IC50: 6.03 nM
Plasmodium falciparum [5]
  IC50: 64.4 nM
[6]
  IC50: 10800 nM
[1]
  selectivity ratio: 467

## COC(=O)c1ccc2nc3n(C)c4ccc(C(=O)OC)cc4c(NCCCNC(=O)Nc4ccccc4)c-3c2c1
Plasmodium falciparum [2]
  Ratio IC50: 2.44
[3]
  selectivity ratio: 650
L6
  IC50: 26500 nM
Plasmodium falciparum [4]
  IC50: 16.7 nM
Plasmodium falciparum [5]
  IC50: 40.8 nM
[6]
  IC50: 4600 nM
[1]
  selectivity ratio: 1590

## COC(=O)c1ccc2nc3n(C)c4ccc(C(=O)OC)cc4c(NCCCNC(=S)Nc4ccccc4)c-3c2c1
Plasmodium falciparum [2]
  Ratio IC50: 3.5
[3]
  selectivity ratio: 12.4
L6
  IC50: 627 nM
Plasmodium falciparum [4]
  IC50: 14.4 nM
Plasmodium falciparum [5]
  IC50: 50.4 nM
[6]
  IC50: 7500 nM
[1]
  selectivity ratio: 43.5

## COC(=O)c1ccc2nc3n(C)c4ccc(Cl)cc4c(NCCCNC(=O)Nc4ccccc4)c-3c2c1
Plasmodium falciparum [2]
  Ratio IC50: 1.71
[3]
  selectivity ratio: 143
L6
  IC50: 3340 nM
Plasmodium falciparum [4]
  IC50: 13.6 nM
Plasmodium falciparum [5]
  IC50: 23.3 nM
[6]
  IC50: 14900 nM
[1]
  selectivity ratio: 246

## COC(=O)c1ccc2nc3n(C)c4ccc(Br)cc4c(NCCCNC(=O)Nc4ccccc4)c-3c2c1
L6
  IC50: 6740 nM
Plasmodium falciparum [4]
  IC50: 8.05 nM
[6]
  IC50: 16000 nM
[1]
  selectivity ratio: 837

## COC(=O)c1ccc2nc3n(C)c4ccccc4c(N4CCCN(C)CC4)c-3c2c1
L6
  IC50: 6190 nM
Plasmodium falciparum [4]
  IC50: 750 nM
[6]
  IC50: 106000 nM
[1]
  selectivity ratio: 8.25

## COC(=O)c1ccc2nc3n(C)c4ccccc4c(N4CCOCC4)c-3c2c1
L6
  IC50: 3810 nM
Plasmodium falciparum [4]
  IC50: 1770 nM
[6]
  IC50: 55500 nM
[1]
  selectivity ratio: 2.15

## COC(=O)c1ccc2c(c1)c(NCCCN)c1c3ccccc3nc-1n2C
Plasmodium falciparum [2]
  Ratio IC50: 2.67
[3]
  selectivity ratio: 15.2
L6
  IC50: 337 nM
Plasmodium falciparum [4]
  IC50: 8.28 nM
Plasmodium falciparum [5]
  IC50: 22.1 nM
[6]
  IC50: 104000 nM
[1]
  selectivity ratio: 40.7
Plasmodium berghei [8]
  Activity: 72.5%
Plasmodium berghei [9]
  Activity: 33.4%

## COC(=O)c1ccc2nc3n(C)c4ccc(C(=O)OC)cc4c(NCCCN)c-3c2c1
Plasmodium falciparum [2]
  Ratio IC50: 1.25
[3]
  selectivity ratio: 117
L6
  IC50: 1390 nM
Plasmodium falciparum [4]
  IC50: 9.52 nM
Plasmodium falciparum [5]
  IC50: 11.9 nM
[6]
  IC50: 13000 nM
[1]
  selectivity ratio: 146

## COC(=O)c1ccc2nc3n(C)c4ccc(Cl)cc4c(NCCCN)c-3c2c1
Plasmodium falciparum [2]
  Ratio IC50: 2.67
[3]
  selectivity ratio: 21.1
L6
  IC50: 427 nM
Plasmodium falciparum [4]
  IC50: 7.57 nM
Plasmodium falciparum [5]
  IC50: 20.2 nM
[6]
  IC50: 25400 nM
[1]
  selectivity ratio: 56.4

## COC(=O)c1ccc2nc3n(C)c4ccccc4c(NCCCN)c-3c2c1
Plasmodium falciparum [2]
  Ratio IC50: 1.22
[3]
  selectivity ratio: 7.19
L6
  IC50: 218 nM
Plasmodium falciparum [4]
  IC50: 24.8 nM
Plasmodium falciparum [5]
  IC50: 30.3 nM
[6]
  IC50: 48900 nM
[1]
  selectivity ratio: 8.79
Plasmodium berghei [8]
  Activity: 72.5%
Plasmodium berghei [9]
  Activity: 33.4%

## COC(=O)c1ccc2nc3n(C)c4ccccc4c(NCCCCN)c-3c2c1
L6
  IC50: 436 nM
Plasmodium falciparum [4]
  IC50: 55.8 nM
[1]
  selectivity ratio: 7.81

## COC(=O)c1ccc2nc3n(C)c4ccccc4c(NCCN(C)C)c-3c2c1
L6
  IC50: 315 nM
Plasmodium falciparum [4]
  IC50: 42.5 nM
[6]
  IC50: 51500 nM
[1]
  selectivity ratio: 7.41

## COC(=O)c1ccc2nc3n(C)c4ccccc4c(NCCCN(C)C)c-3c2c1
L6
  IC50: 268 nM
Plasmodium falciparum [4]
  IC50: 33.3 nM
[6]
  IC50: 62500 nM
[1]
  selectivity ratio: 8.05

## COC(=O)c1ccc2nc3n(C)c4ccccc4c(NCCCO)c-3c2c1
L6
  IC50: 639 nM
Plasmodium falciparum [4]
  IC50: 278 nM
[6]
  IC50: 123000 nM

## Cn1c2nc3ccccc3c-2cc2cc(Br)ccc21
MRC5
  IC50: > 32000 nM

## CCN(CC)CCCC(C)Nc1ccnc2cc(Cl)ccc12 (configuration not stated) [CHLOROQUINE]
[6]
  IC50: 18400 nM

## Cn1c2nc3ccccc3c-2cc2ccccc21 [NEOCRYPTOLEPINE]
Plasmodium falciparum [2]
  Ratio IC50: 1.07
[3]
  selectivity ratio: 1.88
[1]
  selectivity ratio: 2
